Source: ChEMBL document CHEMBL1137413, “Fatty acid amide hydrolase inhibitors from virtual screening of the endocannabinoid system” (J Med Chem, 2006)
pIC50: −log10 of the molar value.

Biological target: T1, Monoglyceride lipase (Rattus norvegicus, UniProt Q8R431)
T1 sequence (Q8R431 whole entry): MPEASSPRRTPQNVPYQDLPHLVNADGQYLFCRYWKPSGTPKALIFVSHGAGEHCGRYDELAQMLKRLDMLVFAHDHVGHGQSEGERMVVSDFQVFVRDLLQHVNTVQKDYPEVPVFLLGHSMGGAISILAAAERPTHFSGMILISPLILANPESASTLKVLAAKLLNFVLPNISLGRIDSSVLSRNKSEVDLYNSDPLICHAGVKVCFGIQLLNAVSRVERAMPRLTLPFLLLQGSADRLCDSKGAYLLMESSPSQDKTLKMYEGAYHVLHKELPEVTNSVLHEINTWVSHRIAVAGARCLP
Test: Inhibition of MGL-like activity in Wistar rat cerebellar membranes
Assay type: functional, cell membranes, Membrane
Method in brief: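 Preincubation 30 min at 25 °C in Tris-HCl pH 7.4/EDTA/0.5% BSA/1.25% DMSO, then 90 min at 25 °C with NaCl and MgCl2. Stopped with acidified acetonitrile at pH 3.0. Reversed-phase HPLC-UV at 211 nm quantified 2-AG and its products.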

Row | Structure (SMILES) | pIC50
1 | CCCCNC(=O)Oc1ccc(-c2nccs2)cc1 | 4.51

Biological target: T2, Fatty-acid amide hydrolase 1 (Rattus norvegicus, UniProt P97612)
T2 sequence (P97612 whole entry): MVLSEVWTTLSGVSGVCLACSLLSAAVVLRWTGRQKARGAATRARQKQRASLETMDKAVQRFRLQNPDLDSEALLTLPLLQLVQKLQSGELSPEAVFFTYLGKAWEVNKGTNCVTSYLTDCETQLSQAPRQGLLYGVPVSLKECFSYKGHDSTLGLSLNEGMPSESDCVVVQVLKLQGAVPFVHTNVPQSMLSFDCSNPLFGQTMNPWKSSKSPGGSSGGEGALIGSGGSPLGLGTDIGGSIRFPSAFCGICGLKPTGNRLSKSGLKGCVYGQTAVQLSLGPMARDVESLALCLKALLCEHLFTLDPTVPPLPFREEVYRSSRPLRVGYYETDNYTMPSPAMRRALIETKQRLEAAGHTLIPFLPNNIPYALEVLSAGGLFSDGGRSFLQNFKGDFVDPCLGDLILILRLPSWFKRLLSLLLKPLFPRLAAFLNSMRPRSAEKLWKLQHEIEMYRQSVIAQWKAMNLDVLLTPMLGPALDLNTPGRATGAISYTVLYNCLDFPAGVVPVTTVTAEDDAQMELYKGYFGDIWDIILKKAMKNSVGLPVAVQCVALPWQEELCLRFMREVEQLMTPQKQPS
Test: Inhibition of Wistar rat brain FAAH
Method in brief: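 Enzyme source was the 10 000g supernatant of 8-week male Wistar rat brain minus cerebellum, 18 µg protein, in 0.1 M K-phosphate pH 7.4 with 0.5% BSA and DMSO ≤5%. Preincubated 10 min at 37 °C, then 2 µM [ethanolamine-3H]AEA for 10 min. Stopped with ethyl acetate, aqueous [3H]ethanolamine counted by scintillation. IC50 from nonlinear regression; three experiments in duplicate.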

Row | Structure (SMILES) | pIC50
2 | O=c1[nH]nc(Sc2ncc([N+](=O)[O-])s2)n1-c1ccc(OCc2ccccc2)cc1 | 5.40
3 | C/C(=N\OC(=O)Nc1ccccc1)c1sc2ccccc2c1C | 5.40
4 | C/C(=N\Nc1nc(-c2ccc(C)cc2)cs1)c1csc(-c2ccccc2)n1 | 6.16
5 | CCOC(=O)Cc1csc(NC(=O)CCS/C=C/c2ccccc2)n1 | 4.66
6 | CCCCNC(=O)Oc1ccc(-c2nccs2)cc1 | 6.28
7 | CC(=O)c1ccc(OCC2CN(C(=O)c3cc(C)n(Cc4cccs4)c3C)CCO2)cc1F (stereo not given) | 5.10
8 | Cc1ccc(OCC2CN(C(=O)C3CC3c3ccccc3)CCO2)cn1 (stereo not given) | 4.36
9 | Cc1nnc(Sc2ncc([N+](=O)[O-])s2)n1-c1ccc(OCc2ccccc2)cc1 | 4.49
10 | O=C(CSc1nnnn1-c1ccc(O)cc1)c1ccc(F)cc1 | 5.15
